Bioassay records (PubChem BioAssay)
This is a sample that favours compounds with a hit; in the whole collection about 4.2% have one here.
TAAR1 antagonist: human TAAR1 antagonists, primary screen, Fluo-8 calcium fluorescence, CHO RD-HGA16 cells; antagonist; inhibition, % at 3 µM; 1.5% of 360,000 active;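 active means inhibition above a per-plate cutoff, the mean inhibition of test compounds on that plate plus 3 SD, cut at about 49% in these data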
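Test system – hTAAR1-expressing CHO RD-HGA16 cells, Gα16-coupled · Reagent – β-PEA at EC80 concentration, post-compound challenge · Compound dosing – 3 µM, single point · Timing – 140 s kinetic read after compound, 140 s after agonist · Detection – Fluo-8 intracellular calcium dye fluorescence, real-time kinetic reads · Control set – DMSO and EC80 PEA controls · Repeats – n of 1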
OX1R antag-1: OX1R (HCRTR1) antagonists, primary screen, fluorescence, CHO/OX1R cells, Fluo-8 calcium, orexin A. Orexin/Hypocretin receptor type 1 (Homo sapiens), O43613. Fluo-8 calcium fluorescence. inhibition, % at 5 µM. 0.43% of 330,000 active;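 active means inhibition above its plate's threshold, mean inhibition of all tested compounds on the plate plus 3 SD, cut at about 37% in these data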
TAAR1 agonist: human TAAR1 agonists, primary screen, Fluo-8 calcium fluorescence, CHO RD-HGA16 cells; Trace amine-associated receptor 1 (Homo sapiens), Q96RJ0; vehicle wells 0%, saturating PEA agonist 100%; activation, % at 3 µM; 0.99% of 360,000 active; AID 624467, 2012;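 active means activation above the mean activation of all test compounds in the run plus 3 SD, cut at about 38% in these data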
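System: CHO RD-HGA16 cells carrying human TAAR1 plus Gα16; Incubation: 17-24 h seeding, 75 min 37 °C dye, 30 min RT; Measured by: Fluo-8 fluorescence, 5 s baseline then 140 s kinetic read; Control set: DMSO and PEA EC100; Replication: single well for each compound.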
OX1R antag-2: antagonists of human orexin 1 receptor (OX1R) | inhibition, % at 6.6 µM | 1.8% of 330,000 active | OX1R-expressing cells, FRET antagonist read-out | Orexin/Hypocretin receptor type 1 (Homo sapiens), O43613; in the data active means inhibition mostly above about 38%, no sharp cut-off; inactive means mostly below about 40%
GalR3 antagonist: GalR3 antagonists in HEK293 cells, primary screen, cell-based, fluorescence readout; Galanin receptor type 3 (Homo sapiens), O60755; HEK293 GalR3-CNG cAMP membrane potential fluorescence; galR3 body fused to GalR1 C-terminus; inhibition, % at 3 µM; 0.44% of 360,000 active; AID 651719, 2012;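 active means inhibition above the screen-wide average plus 3 SD, cut at about 13% in these data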;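 further: forskolin and galanin both at EC90 stimulate the cells; cAMP rise reported by CNG channel membrane potential dye signal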
Target sequence (O60755 1-299 limits assumed): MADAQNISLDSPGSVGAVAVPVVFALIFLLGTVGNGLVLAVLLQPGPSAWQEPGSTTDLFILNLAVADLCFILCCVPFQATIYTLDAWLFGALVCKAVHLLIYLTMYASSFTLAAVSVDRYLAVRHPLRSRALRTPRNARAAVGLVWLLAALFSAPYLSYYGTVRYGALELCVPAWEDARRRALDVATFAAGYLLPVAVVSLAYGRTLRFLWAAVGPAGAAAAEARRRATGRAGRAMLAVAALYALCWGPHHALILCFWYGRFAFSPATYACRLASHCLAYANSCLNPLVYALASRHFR
CHO parental Ca: ATP-evoked calcium signal inhibitors, parental CHO, primary screen, counter-screen for OX1R antagonist project, cell-based, fluorescence, Fluo-8 calcium dye | inhibition, % at 5.6 µM | 0.63% of 330,000 active | AID 463079, 2010 | parental CHO-K1, ATP-induced calcium, Fluo-8 fluorescence;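 active means inhibition above that plate's mean sample inhibition plus 3 SD, cut at about 26% in these data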
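Material: Parental CHO cells | Reagent: ATP | Compound dosing: Single nominal dose of 5.6 µM per compound | Detection: Intracellular calcium via Fluo-8 no-wash fluorescent dye | Read-out: % inhibition of ATP-induced calcium mobilization | Benchmarks: Low control ATP plus DMSO, high control DMSO only | Replicates: Singlicate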
GalR3 antag conf: GalR3 antagonist hit confirmation, cell-based, fluorescence, triplicate; shares compounds with GalR3 antagonist; HEK293 GalR3 CNG cAMP biosensor, membrane potential fluorescence; galR3 fused to GalR1 carboxy tail; challenged with forskolin and galanin at EC90; inhibition, % at 3 µM; 59% of 1,600 active; AID 652245, 2013;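 active means inhibition above the primary screen's cutoff, the mean inhibition of all screened compounds plus 3 SD, cut at about 13% in these data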
HEK-CNG parental: nonspecific cAMP agonists in parental HEK-CNG cells, counter-screen for GalR3 antagonist project, cell-based, fluorescence, high throughput; shares compounds with GalR3 antagonist; 10% of 1,600 active; AID 652268, 2013; HEK293-CNG parental cells, cAMP membrane potential fluorescence; normalised: DMSO wells 0%, forskolin wells 100%; activation, % at 3 µM; in the data active means activation above about 1.3%
Each line names hits and unclear results; the compound was inactive in the other large screens (follow-up assays come after a bar, where shown).

CC(C)NC(=O)NC(=O)COC(=O)Cc1c(F)cccc1Cl	GalR3 antagonist 25 | GalR3 antag conf 14 | HEK-CNG parental inactive
O=C(Nc1ccccc1NS(=O)(=O)c1ccc(F)cc1)C1CCC1	none (no result: GalR3 antagonist) | GalR3 antag conf inactive | HEK-CNG parental inactive
CCOC(=O)C1CCN(C(=O)CN(c2ccc(Oc3ccccc3)cc2)S(C)(=O)=O)CC1	none
COCCn1c(SCC(=O)NC2CCCC2)nnc1-c1ccncc1	none
O=C1O/C(=C/c2ccccc2)c2ccccc21	none
O=[N+]([O-])c1ccccc1-c1cc(-c2cc(Cl)ccc2O)n[nH]1	GalR3 antagonist 19 | GalR3 antag conf inactive | HEK-CNG parental inactive
CN(Cc1ccc2c(c1)CCCN2C)C(=O)[C@H]1O[C@@H](n2cnc3c(N)ncnc32)[C@H](O)[C@@H]1O	GalR3 antagonist 41.6 (no result: OX1R antag-1, OX1R antag-2, CHO parental Ca) | GalR3 antag conf 85.3 | HEK-CNG parental inactive
c1ccc2c(c1)nc(NCCN1CCOCC1)c1nncn12	none (no result: GalR3 antagonist) | GalR3 antag conf inactive | HEK-CNG parental inactive
N#C/C(=C\c1c(Oc2ccccc2Cl)nc2ccccn2c1=O)C(=O)NC1CCS(=O)(=O)C1 (stereo not drawn)	none
CCc1ccc(CN(C)C(=O)c2cc(COc3cccc4cnccc34)on2)cc1	TAAR1 antagonist 51, OX1R antag-1 51, GalR3 antagonist 14, CHO parental Ca 67 | GalR3 antag conf 84 | HEK-CNG parental inactive
Cc1c(C(=O)NCc2ccc(Cl)c(Cl)c2)sc(=O)n1Cc1ccc(S(=O)(=O)N(C)C)cc1	none (no result: OX1R antag-1, OX1R antag-2, CHO parental Ca)
O=C(NC1(c2ccccc2)CC1)C1CCC(=O)N(Cc2ccc(Cl)cc2)C1 (stereo not drawn)	none
O=C1c2ccccc2C(=O)c2c(Nc3ccc(CCO)cc3)ccc(O)c21	none
COc1cccc(OC)c1C(=O)NC(=O)NNc1cc(C(F)(F)F)cc(C)n1	none
CCOC(=O)c1ccc(N=C2SC(C(=O)NC)CC(=O)N2Cc2ccc(F)cc2)cc1 (stereo not drawn)	none
COc1ccc(CNC(=O)CN(C(=O)c2ccc(CN3CCOCC3)o2)C2CCCC2)cc1	none
Cc1cc(CNC(=O)Cc2ccccc2)c2ccccc2n1	none
O=C(NC1CCCCCCC1)c1cc(COc2ccc3ncccc3c2)on1	GalR3 antagonist 68 (no result: OX1R antag-1, OX1R antag-2, CHO parental Ca) | GalR3 antag conf 92 | HEK-CNG parental inactive
COCC1CCCN(C(=O)c2cc(COc3ccc4ncccc4c3)on2)C1 (stereo not drawn)	GalR3 antagonist 100, CHO parental Ca 54 | GalR3 antag conf 125 | HEK-CNG parental inactive
CCCCCCNS(=O)(=O)c1ccc(NC(=O)C2CCCO2)cc1 (stereo not drawn)	GalR3 antagonist 15 | GalR3 antag conf 26 | HEK-CNG parental inactive
CN(C)S(=O)(=O)c1cccc(CSCc2cccc(S(=O)(=O)N(C)C)c2)c1	GalR3 antagonist 77.9, CHO parental Ca 45.6 | GalR3 antag conf 86.8 | HEK-CNG parental inactive
CCCCC[C@@H](/C=C/C1C(=O)C=C[C@H]1C/C=C\CCCC(=O)O)OC(C)=O (stereo partly drawn)	GalR3 antagonist 100 (no result: OX1R antag-1, OX1R antag-2, CHO parental Ca) | GalR3 antag conf 98 | HEK-CNG parental inactive
CC(C(=O)Nc1ccc2[nH]c(=O)[nH]c2c1)N1CCN(Cc2ccc3c(c2)OCO3)CC1 (stereo not drawn)	GalR3 antagonist 13.4 | GalR3 antag conf 13.4 | HEK-CNG parental inactive
CC1CC(=O)NN=C1c1ccc(NCCO)c([N+](=O)[O-])c1 (stereo not drawn)	OX1R antag-2 59, GalR3 antagonist 64 | GalR3 antag conf 71 | HEK-CNG parental inactive
